Experimental data from different studies.
Protocols differ between the studies behind these lines.
HDAC3: Histone deacetylase 3 (HDAC3, Homo sapiens, UniProt O15379)
MET: Hepatocyte growth factor receptor (MET, Homo sapiens, UniProt P08581)
IDE: Insulin-degrading enzyme (IDE, Homo sapiens, UniProt P14735)
Ptgs2: Prostaglandin G/H synthase 2 (Ptgs2, Mus musculus, UniProt Q05769)
P2RX7: P2X purinoceptor 7 (P2RX7, Homo sapiens, UniProt Q99572)
KCNA5: Potassium voltage-gated channel subfamily A member 5 (KCNA5, Homo sapiens, UniProt P22460)
gag-pol integrase: Gag-Pol polyprotein, integrase (gag-pol, Human immunodeficiency virus 1, UniProt P12497)
JAK3: Tyrosine-protein kinase JAK3 (JAK3, Homo sapiens, UniProt P52333)

SMILES	target	read-out	action	technique	setting	IC50
CC(C)C[C@H]1CC(=O)N[C@@H](C)C(=O)N[C@@H](CCCCCC(=O)O)C(=O)N[C@@H](Cc2c[nH]c3ccccc23)C(=O)N1	HDAC3	enzyme activity	inhibitor	–	–	0.6 µM
Cc1cc(Oc2ccc(NC(=O)c3cc(-c4cccs4)no3)cc2)c2nncn2n1	MET	enzyme activity	inhibitor	mobility shift	–	0.88 µM
O=C(O)C(CCC(c1ccccc1)(c1ccccc1)c1ccccc1)NCc1ccccc1 (racemic)	Kinesin-like protein KIF11 (KIF11, Homo sapiens, UniProt P52732)	ATPase activity	inhibitor	–	–	> 49.2 µM
Cc1[nH]c(/C=C2\C(=O)Nc3ccc(S(=O)(=O)N(C)c4cccc(Cl)c4)cc32)c(C)c1C(=O)N1CCN(C)CC1	Hepatocyte growth factor receptor, non-phosphorylated (MET, Homo sapiens, UniProt P08581)	enzyme activity	inhibitor	TR-FRET	–	0.005 µM
CCCCCCCCCCC[C@@H](C[C@@H]1OC(=O)[C@H]1CCCCCC)OC(=O)[C@H](CC(C)C)NC=O	Lysosomal acid lipase/cholesteryl ester hydrolase (LIPA, Homo sapiens, UniProt P38571)	enzyme activity	inhibitor	–	–	0.168 µM
COC(=O)[C@H](Cc1c[nH]cn1)NC(=O)CN(CC(=O)O)Cc1ccncc1	IDE	enzyme activity	inhibitor	fluorescence	–	6.3 µM
CC(C(=O)O)c1cccc(C(=O)c2ccccc2)c1 (stereo not shown)	Ptgs2	enzyme activity	inhibitor	–	–	0.72 µM
O=C(Nc1ccccc1OS(=O)(=O)c1cccs1)c1ccc2ncccc2c1	P2RX7	calcium signal	antagonist	–	–	2.48 µM
C[C@H]1C[C@@H](N2C(=N)N[C@](C)(c3cccc(Nc4ccc(C5CC5)nc4)c3Cl)CC2=O)CCO1	KCNA5	ion current	inhibitor	patch clamp	–	4.62 µM
Cc1cnc(-c2ccc(-c3ccc(NC(=O)Nc4c(F)cc(F)cc4F)cc3F)c3c2C(=O)NC3)[nH]1	Serine/threonine-protein kinase 4 (STK4, Homo sapiens, UniProt Q13043)	enzyme activity	inhibitor	–	–	0.0021 µM
Cc1cc(Oc2ccc(NC(=O)c3sc(-c4ccccc4)nc3C)cc2F)c2nncn2n1	MET	enzyme activity	inhibitor	mobility shift	–	0.63 µM
Cc1nc2ccc(Br)cc2c(-c2ccc(Cl)cc2)c1C(OC(C)(C)C)C(=O)O (stereo not shown)	gag-pol integrase	enzyme activity	inhibitor	TR-FRET	–	0.12 µM
CC[C@H](C)[C@H](NC(C)=O)C(=O)N[C@@H](CCC(=O)O)C(=O)N[C@H](C(=O)N[C@H](C=O)CC(=O)O)[C@@H](C)O	Caspase-1 (CASP1, Homo sapiens, UniProt P29466)	enzyme activity	inhibitor	–	–	0.0173 µM
Cc1cc(Oc2ccc(NC(=O)c3sc(-c4ccncc4)nc3C)cc2F)c2nncn2n1	MET	enzyme activity	inhibitor	mobility shift	–	0.65 µM
NC(=O)[C@H](Cc1c[nH]cn1)NC(=O)CN(CC(=O)O)Cc1ccccc1	IDE	enzyme activity	inhibitor	fluorescence	–	1.4 µM
CN1CCN(c2ccc(Nc3ncc4cc(C#N)c(=O)n(C5CCCC5)c4n3)cc2)CC1	Serine/threonine-protein kinase Nek9 (NEK9, Homo sapiens, UniProt Q8TD19)	enzyme activity	inhibitor	–	–	0.399 µM
CCOC(=O)c1cnc2[nH]ccc2c1N[C@@H]1CCCN(C(=O)CC#N)C1	JAK3	enzyme activity	inhibitor	–	–	0.0036 µM
Cc1ccc(C(=O)Nc2ccc(Oc3cc4cnn(C)c4cc3-c3cn[nH]c3)c(F)c2)c(=O)n1-c1ccc(F)cc1	Macrophage colony-stimulating factor 1 receptor (CSF1R, Homo sapiens, UniProt P07333)	enzyme activity	inhibitor	radiometric	–	0.032 µM
CCOC(=O)CC1=C/C(=C\c2ccc(-c3ccccc3)cc2)c2ccc(F)cc21	Ptgs2	enzyme activity	inhibitor	–	–	~10 µM
O=C(O)[C@H](Cc1ccc2ccccc2c1)NC(=O)C1(c2ccc3ccccc3c2)CCN(S(=O)(=O)c2ccccc2)CC1	gag-pol integrase	enzyme activity	inhibitor	TR-FRET	–	54.7 µM
CC(C)(C)n1nc(-c2cnc3cc(OC4CC4)ccc3c2)c(C(N)=O)c1N	JAK3	cell-free assay	–	–	–	> 10 µM
O=C(Nc1ccn(Cc2ccc(O)cc2C(F)(F)F)n1)c1c(F)cccc1F	KCNA5	ion current	inhibitor	–	–	> 10 µM
O=C(O)CC1=C/C(=C\c2cccc(-c3ccc(F)cc3)n2)c2ccc(F)cc21	Ptgs2	enzyme activity	inhibitor	–	–	0.67 µM

SMILES	target	read-out	action	technique	setting	IC50
CNC(=O)c1cc2c(Oc3ccc(NC(=O)C4(C(=O)Nc5ccc(F)cc5)CC4)cc3)ccnc2cc1OC	Hepatocyte growth factor receptor (MET, Homo sapiens, UniProt P08581, Y1230H)	enzyme activity	inhibitor	radiometric	–	0.005 µM
O=C(Nc1ccccc1OS(=O)(=O)c1ccc([N+](=O)[O-])cc1)c1ccc2ncccc2c1	P2RX7	calcium signal	antagonist	–	–	1.81 µM
CC1(COc2ccc(CC3SC(=O)NC3=O)cc2)CCCCC1 (stereo not shown)	Peroxisome proliferator-activated receptor alpha (PPARA, Homo sapiens, UniProt Q07869)	ligand displacement	–	TR-FRET	–	377 µM
COC(=O)CN(CC(=O)N[C@@H](Cc1c[nH]cn1)C(=O)OC)Cc1ccccc1	IDE	enzyme activity	inhibitor	fluorescence	–	> 100 µM
COc1ccc(-c2n[nH]c(=S)o2)cc1	P2RX7	calcium signal	antagonist	–	–	8.29 µM
Cc1cc(Oc2ccc(NC(=O)c3sc(-c4ccccn4)nc3C)cc2F)c2nncn2n1	MET	enzyme activity	inhibitor	mobility shift	–	0.9 µM
CN(C)C(=O)[C@H](Cc1c[nH]cn1)NC(=O)CN(CC(=O)O)Cc1ccccc1	IDE	enzyme activity	inhibitor	fluorescence	–	6.9 µM
CC(C)n1nc(-c2ccc3c(c2)sc2ccccc23)c2c(N)ncnc21	Calmodulin-domain protein kinase 1, putative (Cryptosporidium parvum, UniProt A3FQ16)	enzyme activity	inhibitor	–	–	> 3 µM
CCCC[C@H](NC(=O)C1CN(C)C1)c1ncc(-c2cc3ccccc3nc2OC)[nH]1	HDAC3	enzyme activity	inhibitor	–	–	0.016 µM
CC/C=C\C/C=C\C/C=C\C/C=C\C/C=C\CCCC(=O)O	POLE (Homo sapiens, UniProt Q07864)	enzyme activity	inhibitor	–	–	35 µM
COc1ccc2c(Oc3ccc4c(C(=O)Nc5ccccc5N)cccc4c3)ccnc2c1	MET	enzyme activity	inhibitor	–	–	> 0.5 µM
Cc1ccc(S(=O)(=O)Oc2ccccc2NC(=O)c2ccc3ncccc3c2)cc1	P2RX7	calcium signal	antagonist	–	–	1.49 µM
O=C(O)[C@H](Cc1ccccc1)NC(=O)C1(c2ccc(F)cc2)CCN(S(=O)(=O)c2ccccc2)CC1	gag-pol integrase	enzyme activity	inhibitor	TR-FRET	–	91.3 µM
COc1cccc(F)c1Cn1cnc(-c2ccc(F)cc2)c1-c1ccncc1	TGF-beta receptor type-1 (TGFBR1, Homo sapiens, UniProt P36897)	cell-free assay	–	TR-FRET	–	1.23 µM
CC1(C)CC(=O)C=C(NC(=O)Nc2ccc(O)cc2)C1	crk3 (Leishmania mexicana, UniProt O15851)	enzyme activity	inhibitor	radiometric	–	3.3 µM
COC(=O)[C@H](Cc1c[nH]cn1)NC(=O)CN(CCc1c[nH]c2ccccc12)CC(=O)O	IDE	enzyme activity	inhibitor	fluorescence	–	1.2 µM
Cc1ccc(-n2nc(C(C)(C)C)cc2NC(=O)Nc2ccc(OCCN3CCOCC3)c3ccccc23)cc1	KCNA5	ion current	inhibitor	–	–	1.1 µM
CC(C)(C)OC(=O)[C@H](Cc1c[nH]cn1)NC(=O)CN(CC(=O)O)Cc1ccccc1	IDE	enzyme activity	inhibitor	fluorescence	–	0.8 µM
CC(C)(C)OC(=O)N1CCC(C(=O)N[C@@H](Cc2ccccc2)C(=O)O)(c2ccc(-c3ccccc3)cc2)CC1	gag-pol integrase	enzyme activity	inhibitor	TR-FRET	–	64.4 µM
O=C(O)CN(CC(=O)N[C@@H](Cc1c[nH]cn1)C(=O)NCc1ccccc1)Cc1ccccc1	IDE	enzyme activity	inhibitor	fluorescence	–	1.4 µM
CC(C)C[C@H](NC(=O)[C@H](Cc1ccccc1)NC(=O)[C@H](Cc1ccc(O)cc1)NC(=O)CNC(=O)[C@H](CCCNC(=N)N)NC(=O)[C@H](CO)NC(=O)[C@H](CCC(N)=O)NC(=O)[C@H](CO)NC(=O)[C@H](C)NC(=O)[C@H](Cc1ccccc1)NC(=O)[C@@H]1CCCN1C(=O)[C@H](CO)NC(=O)[C@H](CCC(N)=O)NC(=O)[C@H](Cc1ccccc1)NC(=O)[C@H](CCC(=O)O)NC(=O)[C@H](CCC(=O)O)NC(=O)[C@H](CC(=O)O)NC(=O)[C@@H](NC(=O)[C@H](CCCNC(=N)N)NC(=O)[C@@H](N)Cc1ccccc1)C(C)C)C(=O)N[C@@H](Cc1ccccc1)C(=O)N[C@@H](CCCNC(=N)N)C(=O)N1CCC[C@H]1C(=O)N[C@@H](CCCNC(=N)N)C(=O)N[C@@H](CC(N)=O)C(N)=O	Neuromedin-U receptor 2 (NMUR2, Homo sapiens, UniProt Q9GZQ4)	ligand displacement	–	radioligand	cell membranes	0.00022 µM
O=C(O)CN(CCCc1ccccc1)CC(=O)N[C@H](CO)Cc1c[nH]cn1	IDE	enzyme activity	inhibitor	fluorescence	–	1.6 µM
Sc1nnc(-c2cc(-c3ccccc3)nc3ccccc23)o1	P2RX7	calcium signal	antagonist	–	–	7.27 µM
